Source: PubChem BioAssay (several laboratories)
Most compounds without a hit are left out; they make up all but 2.5% or so of the library.
bovine MsrA act = activates bovine MsrA enzyme | purified bovine MsrA, absorbance read-out | activation, % at 10.6 µM | 360,000 tested, 0.3% active | AID 602163; in the data active = activation above about 7.5%;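 note: 0% = vehicle and 100% = reference activator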
NR2E3 ag-1 = agonists of human nuclear receptor NR2E3 | Q9Y5X4 | GST-NR2E3/biotin-RetCOR TR-FRET, 1536-well | inhibition of corepressor binding, % at 4.78 µM | 320,000 tested, 0.12% active | AID 2300;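 active = percent inhibition above the cutoff of mean plus 3 SD of all tested compounds, set per screening campaign, cut at about 20% in these data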;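 note: 0% = DMSO wells and 100% = biotin wells as full block of FRET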
Target sequence (Q9Y5X4 whole entry, looked up): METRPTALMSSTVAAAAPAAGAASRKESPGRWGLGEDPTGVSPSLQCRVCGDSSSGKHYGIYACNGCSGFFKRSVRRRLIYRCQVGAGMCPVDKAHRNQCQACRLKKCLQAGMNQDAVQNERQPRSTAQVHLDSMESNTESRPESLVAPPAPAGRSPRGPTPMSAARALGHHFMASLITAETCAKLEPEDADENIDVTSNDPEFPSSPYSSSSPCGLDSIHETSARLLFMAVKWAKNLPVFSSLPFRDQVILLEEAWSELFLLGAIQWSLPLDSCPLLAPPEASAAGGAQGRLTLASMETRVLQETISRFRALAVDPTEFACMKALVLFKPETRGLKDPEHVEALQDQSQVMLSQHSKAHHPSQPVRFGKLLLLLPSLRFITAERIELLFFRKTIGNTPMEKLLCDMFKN
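System: GST-tagged NR2E3 plus biotinylated RetCOR corepressor; Amount: 1.35 nM GST-tagged NR2E3 final; Dosing: single nominal compound dose of 4.8 µM; Schedule: 5 h incubation at 4 °C; Technique: TR-FRET with europium anti-GST and streptavidin-D2, 340 nm excitation; Controls: biotin wells as high control, 0.6% DMSO wells as low control.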
NadD inh = NadD (S. aureus) enzyme inhibition; purified NadD enzyme, colorimetric absorbance read-out; inhibition, % at 20 µM; 360,000 tested, 0.78% active; AID 602399; in the data active = inhibition above about 26%
MsrA inhibitor = inhibits bovine methionine sulfoxide reductase A. purified bovine MsrA, absorbance read-out. inhibition, % at 15.5 µM. 360,000 tested, 0.75% active; in the data active = inhibition above about 4.5%;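 note: 0% = vehicle wells with enzyme and 100% = reference inhibitor wells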
NR2E3 ag-2 = human photoreceptor-specific nuclear receptor agonism | Q9Y5X4 | CHO-S Gal4-NCOR/VP16-NR2E3 two-hybrid, luciferase | inhibition of corepressor binding, % at 3.98 µM | 360,000 tested, 0.35% active;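 active = inhibition above the mean of all tested compounds plus 3 SD, cut at about 70% in these data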;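 note: 0% = DMSO with NR2E3 transfected cells and 100% = cells lacking NR2E3 construct; higher means lower luciferase signal from less NR2E3 corepressor binding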
GalR3 antag = blocks the human galanin receptor 3; HEK293 GalR3-CNG cAMP membrane potential fluorescence; galR3 body fused to GalR1 C-terminus; inhibition, % at 3 µM; 360,000 tested, 0.44% active;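 active = inhibition above the screen-wide average plus 3 SD, cut at about 13% in these data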;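 note: forskolin and galanin both at EC90 stimulate the cells; cAMP rise reported by CNG channel membrane potential dye signal; 0% = forskolin plus galanin with DMSO and 100% = forskolin alone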
Target sequence (O60755 1-299 limits assumed): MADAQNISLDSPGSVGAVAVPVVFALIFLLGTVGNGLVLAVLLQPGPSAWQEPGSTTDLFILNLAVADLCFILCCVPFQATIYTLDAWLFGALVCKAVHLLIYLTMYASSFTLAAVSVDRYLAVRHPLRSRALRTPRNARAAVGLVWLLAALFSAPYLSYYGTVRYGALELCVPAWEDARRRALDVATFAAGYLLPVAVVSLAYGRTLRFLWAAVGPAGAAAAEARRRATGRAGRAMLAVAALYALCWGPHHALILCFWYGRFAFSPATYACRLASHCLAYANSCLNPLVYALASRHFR
NR2E3 ag conf = NR2E3 agonism confirmed in two-hybrid assay; 2,300 tested, 51% active; shares compounds with NR2E3 ag-2; inhibition, % at 3.98 µM; CHO-S mammalian two-hybrid NR2E3-NCOR, luciferase luminescence;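 active = average inhibition above a cutoff equal to the mean inhibition of all tested compounds plus one SD, cut at about 70% in these data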;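 note: 0% = DMSO in NR2E3 cells and 100% = DMSO in cells lacking NR2E3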
VP16 counter = GAL4-VP16 reporter inhibition in NR2E3 agonist counterscreen; shares compounds with NR2E3 ag-2; CHO-S GAL4-VP16 luciferase reporter, luminescence; inhibition, % at 3.98 µM; 2,300 tested, 29% active; AID 624379;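 active = mean inhibition above a cutoff equal to the average over all tested compounds plus one standard deviation, cut at about 70% in these data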;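 note: luciferase from a UAS reporter driven by GAL4-VP16 transactivation; 0% = DMSO with VP16-transfected cells and 100% = DMSO with cells lacking VP16; higher means less reporter light so more repression of VP16 activity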
* marks the source's active call; other numbers are inactive results; . = no result shown.

SMILES | bovine MsrA act | NR2E3 ag-1 | NadD inh | MsrA inhibitor | NR2E3 ag-2 | GalR3 antag | NR2E3 ag conf | VP16 counter
Cc1ccc(NC(=O)Cc2nn(C)c(=O)c3ccccc23)cc1F | -1 | 4 | 15 | 2 | 54 | -3 | 90* | 75*
O=C(CSc1ncn[nH]1)N/N=C/c1ccc(C(F)(F)F)cc1 | -3 | -2 | -3 | 0 | 14 | 6 | . | .
C=C1C(=O)[C@@]23[C@H](O)C[C@@H]4C(C)(C)CC[C@H](O)[C@@]4(C)[C@@H]2CC[C@@H]1[C@H]3O | -1 | 6 | 3 | 0 | 66 | -3 | -13 | -92
COc1ccc(/C=N/N2CCN(c3ccc(Cl)cc3)CC2)cc1 | 3 | 1 | 5 | 1 | -14 | -4 | . | .
COc1cccc(-c2nnc3n2N=C(C(C)(C)C)CS3)c1 | -3 | 3 | 9 | 1 | 69 | -6 | 29 | 51
OC(c1ccc(Cl)c(F)c1)c1ncc(-c2cccc(F)c2)[nH]1 (stereo unspecified) | -2 | . | 0 | 1 | 73* | -5 | 66 | 47
CCOC(=O)C1CCN(C(=O)c2ccc(Oc3cc(Cl)cc(Cl)c3)o2)CC1 | -1 | 1 | -7 | -1 | 3 | -4 | . | .
O=C(O)c1ccccc1C(=O)Nc1ccc(Oc2cccc3ccccc23)cc1 | -1 | . | 2 | 0 | 67 | -7 | -16 | 23
CCOc1cc(/C=C(\C#N)c2nc3ccccc3[nH]2)ccc1OC(C)C(=O)O (stereo unspecified) | -6 | -3 | -2 | 2 | -77 | -4 | . | .
Clc1cccc(CN2CCN(Cc3ccco3)CC2)c1 | -2 | 0 | 1 | 0 | -16 | -9 | . | .
O=C(CCc1ccccc1)Nc1ccccc1[N+](=O)[O-] | -3 | 4 | -7 | 1 | -79 | -9 | . | .
CCN(c1ccccc1)S(=O)(=O)c1ccc(C(=O)Nc2nnc(CSC)o2)cc1 | -4 | 1 | 9 | 0 | 65 | -3 | 93* | 32
O=C(c1ccccc1Br)N1CCCC(c2nc(-c3cccs3)no2)C1 (stereo unspecified) | -3 | 1 | -3 | 2 | -61 | -2 | . | .
CC(=NNC(=S)N1CCCCC1)c1cccc(C)n1 | -3 | . | 2 | 0 | 39 | -6 | . | .
COc1ccc(S(=O)(=O)Nc2ccc3c(c2)n(C)c(=O)n3C)cc1F | -12 | -1 | -2 | -1 | 74* | -11 | 11 | 19
CCCCNCCOCCOc1ccccc1-c1ccccc1 | -3 | -1 | -3 | -1 | -8 | 0 | . | .
COc1ccc(C(=O)NNC(=O)C(NC(=O)c2cc(OC)cc(OC)c2)C(C)C)cc1 (stereo unspecified) | -2 | 0 | 0 | 2 | -29 | -5 | . | .
CC1CCCC=CC2CC(OC(=O)CN(C)C)CC2C(O)C=CC(=O)O1 (stereo unspecified) | 0 | . | 1 | 1 | 68 | 0 | 98* | 67
COCCNC(=O)c1c(CSc2ccccc2)noc1C(=O)NCc1ccccc1 | -2 | 5 | -5 | 0 | 5 | -5 | . | .
COc1cc(C(O)c2nc(-c3ccc(N(C)C)cc3)cs2)ccc1F (stereo unspecified) | -1 | . | -6 | . | 50 | . | 33 | 42
CC(=O)c1cccc(N=c2scc(-c3ccc(S(=O)(=O)N4CCOCC4)cc3)n2CCO)c1 | -4 | -1 | -3 | 2 | 68 | 114* | 82* | 77*
O=C(CSc1nnc(Cn2nnc3ccccc32)o1)Nc1cccc(Cl)c1 | -3 | -1 | 3 | 1 | -6 | -8 | . | .
COc1ccc(COC(=O)c2cc([N+](=O)[O-])ccc2N2CCOCC2)cc1F | -3 | -3 | -14 | 1 | 48 | -11 | 15 | 28
Cc1ccc(CNc2ncnc3cc(Cl)ccc23)cc1 | -1 | -3 | -5 | 2 | 87* | -11 | 90* | 71*
Cc1c2ccncc2cc2c1[nH]c1ccccc12 | -2 | . | 0 | 0 | 8 | -6 | . | .
SMILES | bovine MsrA act | NR2E3 ag-1 | NadD inh | MsrA inhibitor | NR2E3 ag-2 | GalR3 antag | NR2E3 ag conf | VP16 counter
COc1ccc(NC(=O)C2Cc3c(-c4ccc(NC(C)=O)cc4)ccnc3O2)cc1OC (stereo unspecified) | -4 | . | -3 | -1 | 1 | -2 | . | .
COc1ccc(-n2c(N)cc(=O)[nH]c2=O)cc1 | . | 1 | . | . | . | . | . | .
O=C(Nc1ccc2c(c1)OCO2)N1CCC(CO)(CC2CCCCO2)CC1 (stereo unspecified) | -2 | -4 | 4 | 4 | -30 | 3 | . | .
O=C(NC(=S)N(CCc1ccccc1)CCc1ccccc1)c1ccco1 | -5 | -2 | -6 | -1 | 67 | 0 | -20 | 19
COc1ccccc1NS(=O)(=O)c1ccc2oc(SC(C)C(=O)N3CCNC3=O)nc2c1 (stereo unspecified) | -9 | 2 | -3 | 0 | 56 | -2 | 6 | 22
CC(=O)c1cccc(NC(=O)Nc2ccccc2)c1 | -10 | -1 | -4 | -1 | -33 | -4 | . | .
CCOC(=O)[C@]12CCCC=C1N(Cc1ccc3c(c1)OCO3)C(=O)[C@H](CC(=O)N1CCC(c3ccccc3)CC1)C2 | -1 | . | 5 | -2 | -18 | -2 | . | .
CCc1ccc(CN(C)C(=O)c2cc(COc3ccc(-n4cncn4)cc3)on2)cc1 | -4 | 2 | 4 | 0 | 80* | -3 | 43 | 44
Cc1ccc(OCc2cc(C(=O)N(C)Cc3cnn(-c4ccccc4C)c3)no2)cn1 | -5 | 1 | -1 | 0 | 80* | -4 | 56 | 49
O=C(COc1ccccc1Br)NCCC1=CCCCC1 | 1 | 5 | -2 | 0 | -19 | -7 | . | .
CC(=O)COc1ccc2cc(-c3ccccc3)c(=O)oc2c1 | -2 | 1 | -3 | 2 | -235 | -12 | . | .
CCC(C)Nc1c([N+](=O)[O-])cc(C)cc1[N+](=O)[O-] (stereo unspecified) | 0 | 0 | -10 | -1 | -1 | -1 | . | .
COC(=O)c1ccc(NC(=O)c2ccc[n+]([O-])c2)cc1 | 0 | 1 | 5 | 0 | -23 | -3 | . | .
FC(F)Sc1ccc(NC(=S)N2CCN(c3ccccn3)CC2)cc1 | -2 | . | -7 | 0 | 61 | -4 | 87* | 45
C/C(=N/NC(=O)CNC(=O)c1ccc2c(c1)OCO2)c1ccc2c(c1)CCCC2 | -14 | -1 | 0 | 1 | 12 | -3 | . | .
